Activity calls are given as the source filed them. The calls are words filed in the database; no cut-off is given here.
Key:
[1] = molecular target: Serine/threonine-protein kinase B-raf (Homo sapiens, UniProt P15056); assay: Inhibition of wild type B-RAF (unknown origin) expressed in Escherichia coli BL21 (DE3)
[2] = molecular target: Serine/threonine-protein kinase B-raf (Homo sapiens, UniProt P15056, V600E); assay: Inhibition of B-RAF V600E mutant (unknown origin) expressed in Escherichia coli BL21 (DE3)
[3] = molecular target: T1, Dual specificity mitogen-activated protein kinase kinase 5 (Homo sapiens) (UniProt Q13163); assay: Inhibition of MEK5 (unknown origin) at 1 uM relative to control
T1 sequence (whole entry): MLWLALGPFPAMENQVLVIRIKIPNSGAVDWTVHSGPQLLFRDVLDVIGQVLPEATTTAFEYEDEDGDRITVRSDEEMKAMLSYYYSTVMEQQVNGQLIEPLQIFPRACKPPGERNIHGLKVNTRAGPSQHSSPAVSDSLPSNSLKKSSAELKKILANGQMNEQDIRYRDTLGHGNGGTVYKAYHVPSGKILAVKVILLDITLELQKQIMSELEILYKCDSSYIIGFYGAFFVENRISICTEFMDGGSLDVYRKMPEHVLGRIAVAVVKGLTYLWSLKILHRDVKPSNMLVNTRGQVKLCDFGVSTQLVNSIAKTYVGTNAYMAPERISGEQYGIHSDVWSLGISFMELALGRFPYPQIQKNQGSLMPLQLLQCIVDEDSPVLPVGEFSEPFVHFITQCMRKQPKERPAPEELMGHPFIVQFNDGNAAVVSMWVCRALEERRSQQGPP

[4] = molecular target: Platelet-derived growth factor receptor beta (Homo sapiens) (UniProt P09619); assay: Inhibition of PDGFRB (unknown origin) at 1 uM relative to control
[5] = molecular target: Tyrosine-protein kinase Fgr (Homo sapiens) (UniProt P09769); assay: Inhibition of FGR (unknown origin) at 1 uM relative to control
[6] = molecular target: Tyrosine-protein kinase Blk (Homo sapiens) (UniProt P51451); assay: Inhibition of BLK (unknown origin) at 1 uM relative to control
[7] = molecular target: Serine/threonine-protein kinase VRK2 (Homo sapiens) (UniProt Q86Y07); assay: Inhibition of VRK2 (unknown origin) at 1 uM relative to control
SW-620 [8] = assay: Cytotoxicity against human SW620 cells incubated for 96 hrs by MTT assay; format: functional, cell-based
Method in brief: (§1)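 SW620 (ATCC) seeded at 4000 cells/well and A375 (ATCC) at 1000 cells/well in 96-well format. Compounds added the next day at increasing concentrations. Exposure 96 h. Viability read by MTT method per Mosmann.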

A-375 [9] = assay: Cytotoxicity against human A-375 cells incubated for 96 hrs by MTT assay; format: functional, cell-based; conditions: A-375, 96 h; method in brief: as §1
A-375 [10] = assay: Cytotoxicity against human A-375 cells expressing B-RAF V600E mutant assessed as inhibition of cell proliferation incubated for 96 hrs by MTT assay; format: functional, cell-based; method in brief: as §1
SW-620 [11] = assay: Cytotoxicity against human SW620 cells expressing wild type B-RAF assessed as inhibition of cell proliferation incubated for 96 hrs by MTT assay; format: functional, cell-based; method in brief: as §1
A-375 [12] = assay: Inhibition of MAPK pathway in human A-375 cells expressing B-RAF V600E mutant assessed as downregulation of MEK phosphorylation incubated for 1 to 4 hrs by immunoblotting analysis; format: cell-based; conditions: time 1-4 hrs
Method in brief: (§2)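 SW620 seeded at 750 000 and A375 at 300 000 cells/well in 6-well format, grown 48 h to 75% confluence. Treated with increasing compound concentrations for 1 or 4 h. Lysis in 10 mM Tris-HCl, 1% SDS, 20 mM Na3VO4. 10–25 µg protein run on SDS-PAGE, transferred to PVDF, probed for MEK, phospho-MEK, phospho-ERK, B-Raf and actin. Read by LI-COR Odyssey.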

A-375 [13] = assay: Inhibition of MAPK pathway in human A-375 cells expressing B-RAF V600E mutant assessed as downregulation of ERK phosphorylation incubated for 1 to 4 hrs by immunoblotting analysis; format: cell-based; conditions: time 1-4 hrs; method in brief: as §2
[14] = molecular target: Dual specificity mitogen-activated protein kinase kinase 4 (Homo sapiens) (UniProt P45985); assay: Inhibition of MEK4 (unknown origin) at 1 uM relative to control
[15] = molecular target: Mast/stem cell growth factor receptor Kit (Homo sapiens) (UniProt P10721); assay: Inhibition of KIT (unknown origin) at 1 uM relative to control
[16] = molecular target: RAF proto-oncogene serine/threonine-protein kinase (Homo sapiens) (UniProt P04049); assay: Inhibition of RAF1 (unknown origin) at 1 uM relative to control
SW620 [17] = assay: Inhibition of MAPK pathway in human SW620 cells expressing wild type B-RAF assessed as downregulation of MEK phosphorylation incubated for 1 to 4 hrs by immunoblotting analysis; format: cell-based; conditions: time 1-4 hrs; method in brief: as §2
SW620 [18] = assay: Inhibition of MAPK pathway in human SW620 cells expressing wild type B-RAF assessed as downregulation of ERK phosphorylation incubated for 1 to 4 hrs by immunoblotting analysis; format: cell-based; conditions: time 1-4 hrs; method in brief: as §2
[19] = molecular target: Tyrosine-protein kinase ABL1 (Homo sapiens) (UniProt P00519); assay: Inhibition of ABL1 (unknown origin) at 1 uM relative to control
[20] = molecular target: Tyrosine-protein kinase Lck (Homo sapiens) (UniProt P06239); assay: Inhibition of LCK (unknown origin) at 1 uM relative to control
[21] = molecular target: Macrophage colony-stimulating factor 1 receptor (Homo sapiens) (UniProt P07333); assay: Inhibition of CSF1R (unknown origin) at 1 uM relative to control
[22] = molecular target: Mitogen-activated protein kinase 14 (Homo sapiens) (UniProt Q16539); assay: Inhibition of p-38 alpha (unknown origin) at 1 uM relative to control
[23] = molecular target: Mitogen-activated protein kinase 11 (Homo sapiens) (UniProt Q15759); assay: Inhibition of p-38 beta (unknown origin) at 1 uM relative to control
[24] = molecular target: Proto-oncogene tyrosine-protein kinase receptor Ret (Homo sapiens) (UniProt P07949); assay: Inhibition of RET (unknown origin) at 1 uM relative to control
[25] = molecular target: Ribosomal protein S6 kinase alpha-1 (Homo sapiens) (UniProt Q15418); assay: Inhibition of RSK1 (unknown origin) at 1 uM relative to control
[26] = molecular target: Tyrosine-protein kinase CSK (Homo sapiens) (UniProt P41240); assay: Inhibition of CSK (unknown origin) at 1 uM relative to control
[27] = molecular target: Vascular endothelial growth factor receptor 1 (Homo sapiens) (UniProt P17948); assay: Inhibition of FLT1 (unknown origin) at 1 uM relative to control
[28] = molecular target: Vascular endothelial growth factor receptor 3 (Homo sapiens) (UniProt P35916); assay: Inhibition of FLT4 (unknown origin) at 1 uM relative to control
[29] = molecular target: Vascular endothelial growth factor receptor 2 (Homo sapiens) (UniProt P35968); assay: Inhibition of VEGFR2 (unknown origin) at 1 uM relative to control
[30] = molecular target: Platelet-derived growth factor receptor alpha (Homo sapiens) (UniProt P16234); assay: Inhibition of PDGFRA (unknown origin) at 1 uM relative to control
[31] = molecular target: Tyrosine-protein kinase Lyn (Homo sapiens) (UniProt P07948); assay: Inhibition of LYN (unknown origin) at 1 uM relative to control
[32] = molecular target: Tyrosine-protein kinase HCK (Homo sapiens) (UniProt P08631); assay: Inhibition of HCK (unknown origin) at 1 uM relative to control
[33] = molecular target: Proto-oncogene tyrosine-protein kinase Src (Homo sapiens) (UniProt P12931); assay: Inhibition of SRC (unknown origin) at 1 uM relative to control
[34] = molecular target: Tyrosine-protein kinase Yes (Homo sapiens) (UniProt P07947); assay: Inhibition of YES (unknown origin) at 1 uM relative to control
[35] = molecular target: Tyrosine-protein kinase TXK (Homo sapiens) (UniProt P42681); assay: Inhibition of TXK (unknown origin) at 1 uM relative to control
[36] = molecular target: Tyrosine-protein kinase Fyn (Homo sapiens) (UniProt P06241); assay: Inhibition of FYN (unknown origin) at 1 uM relative to control
SW620 [37] = assay: Inhibition of MAPK pathway in human SW620 cells expressing wild type B-RAF assessed as effect on ERK protein expression incubated for 1 to 4 hrs by immunoblotting analysis; format: cell-based; conditions: time 1-4 hrs
[38] = molecular target: Mitogen-activated protein kinase kinase kinase kinase 4 (Homo sapiens) (UniProt O95819); assay: Inhibition of MAP4K4 (unknown origin) at 1 uM relative to control
[39] = molecular target: Receptor-type tyrosine-protein kinase FLT3 (Homo sapiens) (UniProt P36888); assay: Inhibition of FLT3 (unknown origin) at 1 uM relative to control
[40] = molecular target: Cyclin-dependent kinase 19 (Homo sapiens) (UniProt Q9BWU1); assay: Inhibition of CDK11 (unknown origin) at 1 uM relative to control
[41] = molecular target: Fibroblast growth factor receptor 1 (Homo sapiens) (UniProt P11362); assay: Inhibition of FGFR1 (unknown origin) at 1 uM relative to control
[42] = molecular target: Cytoplasmic tyrosine-protein kinase BMX (Homo sapiens) (UniProt P51813); assay: Inhibition of BMX (unknown origin) at 1 uM relative to control
[43] = molecular target: Fibroblast growth factor receptor 2 (Homo sapiens) (UniProt P21802); assay: Inhibition of FGFR2 (unknown origin) at 1 uM relative to control
[44] = Homo sapiens, SW-620, 96 h, read-out: IC50

Sequence of RAF proto-oncogene serine/threonine-protein kinase (Homo sapiens) (P04049 whole entry): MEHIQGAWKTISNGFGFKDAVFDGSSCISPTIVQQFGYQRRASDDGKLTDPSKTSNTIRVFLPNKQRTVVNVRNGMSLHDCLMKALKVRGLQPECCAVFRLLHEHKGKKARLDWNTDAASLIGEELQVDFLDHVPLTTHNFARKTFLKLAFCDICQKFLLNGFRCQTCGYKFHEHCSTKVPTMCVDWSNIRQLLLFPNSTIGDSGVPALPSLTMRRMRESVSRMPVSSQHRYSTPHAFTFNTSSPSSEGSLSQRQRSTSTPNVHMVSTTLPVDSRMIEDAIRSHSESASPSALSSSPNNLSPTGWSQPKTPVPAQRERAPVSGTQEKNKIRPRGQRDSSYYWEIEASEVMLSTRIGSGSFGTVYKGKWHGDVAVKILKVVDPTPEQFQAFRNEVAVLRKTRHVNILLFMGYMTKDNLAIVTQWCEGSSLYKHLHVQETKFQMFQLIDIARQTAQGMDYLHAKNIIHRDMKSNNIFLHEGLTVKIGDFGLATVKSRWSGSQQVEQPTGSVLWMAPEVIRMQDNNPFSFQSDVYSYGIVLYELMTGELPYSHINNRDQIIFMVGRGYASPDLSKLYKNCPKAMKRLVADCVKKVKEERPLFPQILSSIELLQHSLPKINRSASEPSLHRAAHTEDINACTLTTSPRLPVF
Sequence of Tyrosine-protein kinase Blk (Homo sapiens) (P51451 2-505 limits assumed): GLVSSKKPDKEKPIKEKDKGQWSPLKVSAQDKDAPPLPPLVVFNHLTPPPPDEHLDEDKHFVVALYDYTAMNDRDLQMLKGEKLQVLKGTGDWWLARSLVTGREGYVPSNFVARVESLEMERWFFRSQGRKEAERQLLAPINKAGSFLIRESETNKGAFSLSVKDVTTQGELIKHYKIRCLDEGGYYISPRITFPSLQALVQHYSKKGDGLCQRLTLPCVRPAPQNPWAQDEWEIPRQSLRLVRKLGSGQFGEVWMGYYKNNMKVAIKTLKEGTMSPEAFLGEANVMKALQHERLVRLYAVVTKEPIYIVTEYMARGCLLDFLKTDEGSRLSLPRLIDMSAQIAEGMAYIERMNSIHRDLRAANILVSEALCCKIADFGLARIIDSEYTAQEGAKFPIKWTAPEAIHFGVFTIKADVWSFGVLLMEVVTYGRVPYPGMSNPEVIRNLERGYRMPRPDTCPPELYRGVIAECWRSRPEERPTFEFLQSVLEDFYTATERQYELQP
Sequence of Mast/stem cell growth factor receptor Kit (Homo sapiens) (P10721 whole entry): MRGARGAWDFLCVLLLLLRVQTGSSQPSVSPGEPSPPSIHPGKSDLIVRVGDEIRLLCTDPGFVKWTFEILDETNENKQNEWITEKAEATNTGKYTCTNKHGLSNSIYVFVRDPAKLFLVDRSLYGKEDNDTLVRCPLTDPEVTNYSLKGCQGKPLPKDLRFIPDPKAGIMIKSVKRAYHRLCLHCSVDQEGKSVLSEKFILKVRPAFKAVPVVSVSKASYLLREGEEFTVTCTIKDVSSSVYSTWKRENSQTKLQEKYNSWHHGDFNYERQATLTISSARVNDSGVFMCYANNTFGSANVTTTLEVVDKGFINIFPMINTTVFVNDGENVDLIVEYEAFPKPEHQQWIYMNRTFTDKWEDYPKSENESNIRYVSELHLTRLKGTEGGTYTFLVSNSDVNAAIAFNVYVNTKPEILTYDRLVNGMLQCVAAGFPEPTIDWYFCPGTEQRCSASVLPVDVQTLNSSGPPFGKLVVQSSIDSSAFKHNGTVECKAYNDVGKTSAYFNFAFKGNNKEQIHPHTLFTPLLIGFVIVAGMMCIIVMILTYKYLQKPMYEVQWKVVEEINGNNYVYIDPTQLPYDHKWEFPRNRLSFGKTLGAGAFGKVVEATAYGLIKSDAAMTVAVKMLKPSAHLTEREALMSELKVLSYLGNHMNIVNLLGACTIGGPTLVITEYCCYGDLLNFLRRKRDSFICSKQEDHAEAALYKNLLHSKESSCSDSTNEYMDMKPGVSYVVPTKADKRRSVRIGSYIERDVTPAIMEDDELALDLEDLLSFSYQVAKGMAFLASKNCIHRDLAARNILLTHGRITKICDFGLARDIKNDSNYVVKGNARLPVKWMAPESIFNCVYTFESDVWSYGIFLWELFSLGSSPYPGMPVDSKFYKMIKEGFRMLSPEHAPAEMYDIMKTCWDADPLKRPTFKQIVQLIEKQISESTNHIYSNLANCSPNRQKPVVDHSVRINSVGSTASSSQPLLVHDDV
Sequence of Platelet-derived growth factor receptor beta (Homo sapiens) (P09619 whole entry): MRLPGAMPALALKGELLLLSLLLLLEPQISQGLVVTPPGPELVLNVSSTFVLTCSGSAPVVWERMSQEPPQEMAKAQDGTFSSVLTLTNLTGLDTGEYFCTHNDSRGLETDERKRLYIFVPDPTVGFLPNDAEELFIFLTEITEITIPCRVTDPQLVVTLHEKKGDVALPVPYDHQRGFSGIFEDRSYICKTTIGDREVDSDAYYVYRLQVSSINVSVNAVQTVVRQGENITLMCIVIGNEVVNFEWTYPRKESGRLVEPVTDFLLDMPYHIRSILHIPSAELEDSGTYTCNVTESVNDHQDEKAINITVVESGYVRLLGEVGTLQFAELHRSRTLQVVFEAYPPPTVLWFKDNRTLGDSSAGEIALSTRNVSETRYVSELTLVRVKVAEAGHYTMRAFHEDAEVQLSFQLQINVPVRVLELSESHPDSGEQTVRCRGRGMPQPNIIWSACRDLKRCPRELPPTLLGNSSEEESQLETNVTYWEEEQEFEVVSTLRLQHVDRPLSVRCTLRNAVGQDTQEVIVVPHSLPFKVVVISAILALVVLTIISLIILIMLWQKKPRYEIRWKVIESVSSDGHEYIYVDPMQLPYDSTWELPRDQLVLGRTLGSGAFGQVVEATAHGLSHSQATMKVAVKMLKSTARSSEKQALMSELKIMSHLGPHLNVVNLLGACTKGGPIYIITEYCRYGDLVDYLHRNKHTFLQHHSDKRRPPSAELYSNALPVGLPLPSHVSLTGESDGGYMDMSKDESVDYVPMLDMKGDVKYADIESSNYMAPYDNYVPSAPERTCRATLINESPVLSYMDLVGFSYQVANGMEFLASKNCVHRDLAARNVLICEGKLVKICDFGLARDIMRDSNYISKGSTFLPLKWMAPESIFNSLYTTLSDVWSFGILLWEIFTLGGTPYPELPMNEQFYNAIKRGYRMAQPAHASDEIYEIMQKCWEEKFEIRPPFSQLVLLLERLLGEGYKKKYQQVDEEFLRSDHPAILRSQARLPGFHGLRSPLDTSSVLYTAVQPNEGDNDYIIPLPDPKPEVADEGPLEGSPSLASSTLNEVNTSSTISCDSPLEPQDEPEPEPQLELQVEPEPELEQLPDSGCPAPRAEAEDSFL
Sequence of Tyrosine-protein kinase Fgr (Homo sapiens) (P09769 2-529 limits assumed): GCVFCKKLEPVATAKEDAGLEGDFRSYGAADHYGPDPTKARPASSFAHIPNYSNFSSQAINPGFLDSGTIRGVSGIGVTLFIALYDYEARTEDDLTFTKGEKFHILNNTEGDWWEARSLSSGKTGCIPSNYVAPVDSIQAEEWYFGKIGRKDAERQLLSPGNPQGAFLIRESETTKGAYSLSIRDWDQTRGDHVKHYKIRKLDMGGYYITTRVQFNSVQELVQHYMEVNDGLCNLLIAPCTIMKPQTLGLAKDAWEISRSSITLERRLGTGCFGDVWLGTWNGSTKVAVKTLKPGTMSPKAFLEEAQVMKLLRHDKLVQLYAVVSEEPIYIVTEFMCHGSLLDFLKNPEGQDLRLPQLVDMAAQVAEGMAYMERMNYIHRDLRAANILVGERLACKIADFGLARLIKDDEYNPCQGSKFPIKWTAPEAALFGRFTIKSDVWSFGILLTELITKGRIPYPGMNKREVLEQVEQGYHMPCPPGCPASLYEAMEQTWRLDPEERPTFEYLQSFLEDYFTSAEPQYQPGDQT
Sequence of Macrophage colony-stimulating factor 1 receptor (Homo sapiens) (P07333 whole entry): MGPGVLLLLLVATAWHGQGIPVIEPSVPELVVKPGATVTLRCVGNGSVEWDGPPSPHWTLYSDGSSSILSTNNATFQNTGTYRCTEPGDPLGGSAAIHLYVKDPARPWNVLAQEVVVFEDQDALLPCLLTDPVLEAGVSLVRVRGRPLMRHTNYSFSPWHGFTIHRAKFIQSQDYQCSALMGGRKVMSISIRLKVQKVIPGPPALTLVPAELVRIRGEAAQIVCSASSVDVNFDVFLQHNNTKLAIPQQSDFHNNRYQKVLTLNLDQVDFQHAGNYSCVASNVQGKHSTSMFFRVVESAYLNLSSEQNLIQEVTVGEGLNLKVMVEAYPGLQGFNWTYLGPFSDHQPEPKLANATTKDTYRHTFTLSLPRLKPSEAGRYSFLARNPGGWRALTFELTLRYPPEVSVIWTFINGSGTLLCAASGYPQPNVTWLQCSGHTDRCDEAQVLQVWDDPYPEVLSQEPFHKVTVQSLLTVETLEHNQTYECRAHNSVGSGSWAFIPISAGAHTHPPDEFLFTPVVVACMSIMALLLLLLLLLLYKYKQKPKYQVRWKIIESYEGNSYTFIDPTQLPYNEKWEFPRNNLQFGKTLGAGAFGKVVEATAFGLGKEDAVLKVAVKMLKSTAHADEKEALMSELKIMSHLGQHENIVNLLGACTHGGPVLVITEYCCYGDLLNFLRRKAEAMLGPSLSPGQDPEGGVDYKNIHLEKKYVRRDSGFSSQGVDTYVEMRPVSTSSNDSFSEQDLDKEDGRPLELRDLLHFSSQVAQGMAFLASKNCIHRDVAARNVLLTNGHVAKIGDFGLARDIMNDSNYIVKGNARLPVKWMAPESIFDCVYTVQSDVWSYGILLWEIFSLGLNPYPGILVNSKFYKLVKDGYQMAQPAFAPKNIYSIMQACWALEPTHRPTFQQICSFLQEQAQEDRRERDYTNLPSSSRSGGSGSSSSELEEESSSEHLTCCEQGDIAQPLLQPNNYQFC

Row | Structure (SMILES) | IC50 [1] [nM] | IC50 [2] [nM] | inhibition [3] [%] | inhibition [4] [%] | inhibition [5] [%] | inhibition [6] [%] | IC50 (SW-620 [8]; sw-620) | IC50 (A-375 [9]) [nM] | Activity (A-375 [10]) | Activity (SW-620 [11]) | inhibition (A-375 [12]) | inhibition (A-375 [13]) | inhibition [14] [%] | inhibition [15] [%] | inhibition [16] [%] | inhibition [19] [%] | inhibition [20] [%] | inhibition [21] [%] | inhibition [22] [%] | inhibition [23] [%] | also measured
1 | CCN(C)S(=O)(=O)Nc1ccc(F)c(C(=O)c2c[nH]c3ncc(-c4ccc(Cl)cc4)cc23)c1F | 690 | 1410 | > 80 | > 80 | > 80 | > 80 | Not Active | 560 | Active | inactive | Active | Active | – | – | – | – | – | – | – | – | inhibition [7]: > 80%
2 | CCCS(=O)(=O)Nc1ccc(F)c(C(=O)c2c[nH]c3ncc(Cl)cc23)c1F | – | – | > 80 | – | > 80 | – | – | – | – | – | – | – | > 80 | > 80 | > 80 | – | – | – | – | – | –
3 | CCCS(=O)(=O)Nc1ccc(F)c(C(=O)c2c[nH]c3ncc(-c4ccc(Cl)cc4)cc23)c1F [VEMURAFENIB] | – | – | > 80 | > 80 | > 80 | – | Not Active | 90 | Active | inactive | Active | Active | > 80 | > 80 | > 80 | – | – | – | – | – | inhibition (SW620 [17]): inactive; inhibition (SW620 [18]): inactive
4 | Cc1ccc(NC(=O)c2cccc(C(C)(C)C#N)c2)cc1Nc1ccc2ncn(C)c(=O)c2c1 | – | – | > 80 | > 80 | – | > 80 | – | 40 | Active | Active | Active | Active | – | > 80 | > 80 | > 80 | > 80 | > 80 | > 80 | > 80 | inhibition [24]: > 80%; inhibition [25]: > 80%; inhibition [26]: > 80%; inhibition [27]: > 80%; inhibition [28]: > 80%; inhibition [29]: > 80%; inhibition [30]: > 80%; inhibition [31]: > 80%; inhibition [32]: > 80%; inhibition [33]: > 80%; inhibition [34]: > 80%; inhibition [35]: > 80%; inhibition [36]: > 80%; IC50 (SW-620 [8]; [44]): 170 nM; inhibition (SW620 [37]): inactive
5 | CC(C)(C#N)c1cccc(C(=O)Nc2ccc(F)c(C(=O)c3c[nH]c4ncc(Cl)cc34)c2F)c1 | 56 | 48 | > 80 | – | > 80 | > 80 | – | ~10000 | Active | Active | Active | Active | – | > 80 | > 80 | > 80 | > 80 | > 80 | > 80 | > 80 | inhibition [24]: > 80%; inhibition [26]: > 80%; inhibition [27]: > 80%; inhibition [28]: > 80%; inhibition [29]: > 80%; inhibition [30]: > 80%; inhibition [31]: > 80%; inhibition [32]: > 80%; inhibition [33]: > 80%; inhibition [34]: > 80%; inhibition [35]: > 80%; inhibition [36]: > 80%; inhibition [38]: > 80%; inhibition [39]: > 80%; inhibition [40]: > 80%; inhibition [41]: > 80%; inhibition [42]: > 80%; inhibition [43]: > 80%; IC50 (SW-620 [8]; [44]): 2810 nM; inhibition (SW620 [37]): inactive

Reference: ChEMBL document CHEMBL5385905, “Design, synthesis and characterisation of a novel type II B-RAF paradox breaker inhibitor” (Eur J Med Chem, 2023)
